From ChEMBL document CHEMBL3779805, “Orally bioavailable pyridine and pyrimidine-based Factor XIa inhibitors: Discovery of the methyl N-phenyl carbamate P2 prime group” (Bioorg Med Chem, 2016)

Columns and labels:
Coagulation factor XI = Coagulation factor XI (Homo sapiens, UniProt P03951)
Plasma = assay: Anticoagulant activity in human plasma assessed as concentration required for 50% increase in activated partial thromboplastin time by automated coagulation analyzer; format: functional
Method in brief: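 aPTT clotting assay in pooled normal human plasma on an automated coagulation analyzer with commercial reagents. EC1.5x is the inhibitor plasma concentration giving a 50% increase in clotting time over the no-inhibitor control.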

Chain of Coagulation factor XI (P03951 19-387 limits assumed): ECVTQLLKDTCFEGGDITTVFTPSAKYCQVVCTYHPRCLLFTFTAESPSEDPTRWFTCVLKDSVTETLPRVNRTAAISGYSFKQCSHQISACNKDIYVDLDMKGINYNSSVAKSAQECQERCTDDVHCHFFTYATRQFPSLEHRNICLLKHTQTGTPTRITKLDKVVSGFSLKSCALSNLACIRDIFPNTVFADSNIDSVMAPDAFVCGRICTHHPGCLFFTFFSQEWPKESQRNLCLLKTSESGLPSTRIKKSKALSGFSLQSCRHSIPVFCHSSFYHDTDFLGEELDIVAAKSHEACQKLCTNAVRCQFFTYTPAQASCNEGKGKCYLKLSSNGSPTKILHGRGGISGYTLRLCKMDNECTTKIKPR
Chain of Coagulation factor XI (P03951 388-625 limits assumed): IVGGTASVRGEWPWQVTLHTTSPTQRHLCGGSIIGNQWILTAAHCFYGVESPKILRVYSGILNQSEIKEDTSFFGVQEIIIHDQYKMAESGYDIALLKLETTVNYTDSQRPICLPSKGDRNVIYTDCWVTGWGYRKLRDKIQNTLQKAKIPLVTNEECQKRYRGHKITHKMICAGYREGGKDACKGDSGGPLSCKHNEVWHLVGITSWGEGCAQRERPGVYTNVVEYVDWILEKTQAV

Ki (Coagulation factor XI) [nM] | SMILES | EC1.5 (Plasma) [µM]
9.2 | NC[C@H]1CC[C@H](C(=O)NC(Cc2ccccc2)c2cc(-c3ccc4c(N)noc4c3)ccn2)CC1 (mixture of isomers) | 
205 | NC[C@H]1CC[C@H](C(=O)NC(Cc2ccccc2)c2cc(-c3cccc(C(=O)O)c3)ccn2)CC1 (mixture of isomers) | 
87 | COc1n[nH]c2ccc(-c3ccnc(C(Cc4ccccc4)NC(=O)[C@H]4CC[C@H](CN)CC4)c3)cc12 (mixture of isomers) | >40
53 | NC[C@H]1CC[C@H](C(=O)NC(Cc2ccccc2)c2cc(-c3ccc4[nH]nc(N)c4c3)ccn2)CC1 (mixture of isomers) | 26
61 | NC[C@H]1CC[C@H](C(=O)NC(Cc2ccccc2)c2cc(-c3ccc4[nH]ncc4c3)ccn2)CC1 (mixture of isomers) | 
24 | NC[C@H]1CC[C@H](C(=O)NC(Cc2ccccc2)c2cc(-c3ccc(N)nc3)ccn2)CC1 (mixture of isomers) | 
144 | NC[C@H]1CC[C@H](C(=O)NC(Cc2ccccc2)c2cc(-c3ccc4c(N)nccc4c3)ccn2)CC1 (mixture of isomers) | 
10 | NC[C@H]1CC[C@H](C(=O)NC(Cc2ccccc2)c2cc(-c3ccc4c(N)ncnc4c3)ccn2)CC1 (mixture of isomers) | 2.8
5.3 | NC[C@H]1CC[C@H](C(=O)NC(Cc2ccccc2)c2cc(-c3ccc(N)c(C(=O)O)c3)ccn2)CC1 (mixture of isomers) | 0.8
12 | COC(=O)Nc1ccc(-c2ccnc(C(Cc3ccccc3)NC(=O)[C@H]3CC[C@H](CN)CC3)c2)cc1 (mixture of isomers) | 3.7
97 | NC[C@H]1CC[C@H](C(=O)NC(Cc2ccccc2)c2cc(-c3ccc4c(O)n[nH]c4c3)ccn2)CC1 (mixture of isomers) | 
87 | NC[C@H]1CC[C@H](C(=O)NC(Cc2ccccc2)c2cc(-c3ccc4cn[nH]c4c3)ccn2)CC1 (mixture of isomers) | >40
110 | Cn1[nH]c2ccc(-c3ccnc(C(Cc4ccccc4)NC(=O)[C@H]4CC[C@H](CN)CC4)c3)cc2c1=O (mixture of isomers) | 
56 | NC[C@H]1CC[C@H](C(=O)NC(Cc2ccccc2)c2cc(-c3ccc(N)cc3)ccn2)CC1 (mixture of isomers) | 35
